Laboratory results as given in ChEMBL document CHEMBL4513216, “Probing the Open Global Health Chemical Diversity Library for Multistage-Active Starting Points for Next-Generation Antimalarials” (ACS Infect Dis, 2020).

Assay: Toxicity liver stage against HepG2, at 10uM
Assay type: cell-based
Design: test concentration 10 uM, cell line HepG2-A16-CD81EGFP
Conditions: human, HepG2-A16-CD81EGFP cells; read-out: INHIBITION
Summary of the method: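 Uninfected HepG2-A16-CD81EGFP cells, 3 × 10^3 per well, 1536-well, plated on prespotted compound at 10 μM final, parasite-free screening media added to match infected plates; puromycin 10 μM positive, DMSO 0.5% negative; run in parallel with 48 h PbLuc assay at 37 °C, 5% CO2; viability by CellTiter-Glo luminescence, normalized to controls.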

SMILES | cytotoxicity at 10 µM
Cc1cc(C(=O)NCc2cccn2C)nn1C | 1.21%
C/C(NC(=O)c1ccccn1)=C1\C(=O)C[C@@H]2[C@H]1C2(C)C | 7.66%
COc1cccc2ccn(CC(=O)NCCC(C)C)c12 | -43.3%
Cc1cc(C)nc(NC(=O)NCCCSc2nncn2C)n1 | 1.74%
O=c1[nH]c2c(-c3ccccn3)nsc2c(=O)n1C1CCCCC1 | -11.5%
Cc1n[nH]c2c1C(c1ccc3c(c1)OCO3)SCC(=O)N2 (centres undefined) | 3.46%
Cc1nn(S(=O)(=O)c2ccc(Cl)cc2)c(C)c1C | 15.1%
COCCN(Cc1ccoc1)C(=O)c1c(F)cccc1Cl | -0.11%
Cc1oc(-c2nc(C#N)c(N(C)C)o2)cc1S(=O)(=O)N1CCCC1 | -8.87%
Cc1noc([C@@H]2CC[C@@H]3[C@@H](CCN3S(=O)(=O)C3CC3)O2)n1 | -11.6%
CCO[C@@H]1CC[C@H]2[C@H]1OCCN2C(=O)C1CCOCC1 | -19.8%
Cc1ccnc(NC(=O)CCc2cnn(C)c2C)c1 | 0.107%
CCS(=O)(=O)Nc1cnn(Cc2cccc(F)c2)c1 | -1%
CCn1c(SCC(=O)O)nnc1C(C)NC(=O)c1ccc(Cl)cc1 (centres undefined) | 3.52%
CCOC(=O)C1CCN(c2cc(C(=O)N3CCCCC3)nc(C)n2)CC1 | -4.17%
O=C(O)c1ccnc2c(Br)cccc12 | 8.02%
O=C(O)[C@H]1CN(Cc2ccccc2)C[C@@H]1C(=O)c1ccccc1 | 5.76%
CCCn1ncc(C(=O)NC(C)c2c(C)nn(CC)c2C)c1C (centres undefined) | 9.91%
CNc1cnc(CC2COCCN(Cc3ccccc3)C2)cn1 (centres undefined) | 10.9%
O=S(=O)(c1ccccc1)N1CCOCC(Cc2cccnc2)C1 (centres undefined) | 0.812%
Cc1cc(C(=O)N2CCC(O)(Cn3c(C)cc4ccncc43)CC2)on1 | 9.55%
Cc1cc(C)n(CC(=O)N2CCCC2c2cc3cccnc3[nH]2)n1 (centres undefined) | 3.94%
COc1ccccc1C(=O)N1C[C@@H]2CCCCN(CC(N)=O)[C@@H]2C1 | -4.43%

SMILES | cytotoxicity at 10 µM
COc1ccc(CC2CN(C(=O)c3coc(C)n3)CCO2)cc1 (centres undefined) | 3.8%
Cc1nccnc1CCC1COCCN1C(=O)CCc1c(C)noc1C (centres undefined) | 5.7%
NCc1cnn(-c2ccccc2C(=O)N2CCCC(C(N)=O)C2)c1 (centres undefined) | 1.2%
CC(C)NC(=O)NCc1nnc2n1C(C(=O)N(C)C)CC2 (centres undefined) | 5.45%
O=c1[nH]c2ncccc2n1C1CCCC1 | 10.6%
O=C(CN1CCCCC1)Nc1cc(C(F)(F)F)ccc1-n1cccc1 | 5.24%
O=C(COc1ccccc1Br)N1CCOc2ccncc21 | 5.13%
O=c1[nH]c(=O)n(CC(O)c2ccc(F)cc2F)cc1Cl (centres undefined) | 2.64%
Cc1cc(NC(=O)N2CCC[C@@H]2CO)nn1-c1cccc(Cl)c1 | -1.08%
CC(=O)NC1CCCN(C(=O)CCc2cccnc2)C1 (centres undefined) | 19.8%
N#Cc1cc(S(N)(=O)=O)ccc1N1CCc2c(Cl)cccc2C1 | 14.7%
COc1ccccc1CC1CCCN(C(=O)c2cn[nH]c2C)C1 (centres undefined) | 7.61%
COC(=O)C1CCCCN1C(=O)c1ccccc1F (centres undefined) | 8.96%
CN(C)C(CNC(=O)c1ccnc(-n2cncn2)c1)c1ccccc1 (centres undefined) | -130%
CC(=O)N1CCC(NC(=O)CN2CCCc3c(F)ccc(C)c32)CC1 | -7.68%
NC(=O)c1ccc(NC(=O)c2ccncc2F)cn1 | 6.48%
OCCN(Cc1cccnc1)c1cnc2ccccc2n1 | 1.06%
CCCn1nnnc1CSc1nccn1Cc1ccccn1 | 6.24%
CN(CCCNC(=O)Nc1ccc(C#N)cc1)CC(F)(F)F | -3%
Cc1cc(I)cnc1NC(=O)C(C)(C)C | 4.44%
CCOCCOC(C)C(=O)Nc1ccc2ccn(CCN(C)C)c2c1 (centres undefined) | 10.1%
CC(C)(C)Oc1ccc(C(=O)N2CCOCC2c2ncon2)cc1 (centres undefined) | -0.968%
NC(=O)CN(CC1CCOC1)C1CC1 (centres undefined) | -14%

SMILES | cytotoxicity at 10 µM
Cn1ccc2c(C(=O)NCCCS(C)(=O)=O)cccc21 | -0.915%
O=C(c1ccco1)N(CC(F)(F)F)C1CCCOC1 (centres undefined) | -19.5%
CCOC(C)c1nc(CN2CCN(Cc3cccnc3)CC2)cs1 (centres undefined) | 3.59%
O=C(CN1CCCCC1Cn1cccn1)NC1CCOCC1 (centres undefined) | 4.08%
Cc1noc(C)c1CNC(=O)N1CCC(NS(C)(=O)=O)CC1 | -9.41%
COc1ccc(F)cc1C[S+]([O-])CC(=O)NCc1ccccc1C (centres undefined) | -0.907%
CS(=O)(=O)c1cccc(C(=O)NCC2Cc3ccccc3O2)c1 (centres undefined) | -1.26%
CN1CCC(NC(=O)CC2CN(Cc3ccccc3)CCO2)CC1 (centres undefined) | -22.2%
Cc1cccc(-c2nc(CN3CCn4c(nnc4C4CC4)C3)no2)c1 | 3.33%
CCc1noc(CC)c1CNC(=O)Nc1cccc(C(=O)N(C)C)c1 | 16.4%
Cc1cc(F)ccc1NCC(=O)NCC(F)(F)F | -2.56%
COc1ccc(C(N)=O)cc1NCc1noc(-c2ccsc2)n1 | 3.33%
CC(C)CNC(=O)c1ccc(NC(=O)NCC2CC2)cc1Cl | 7.71%
COc1cc(F)c(C(C)NC(=O)c2cccnc2C)cc1OC (centres undefined) | 38%
O=C(c1ccc(N2CCCC2)nn1)N1CCCc2cc(F)c(F)cc21 | -16.3%
CSCCN(C)Cc1ccc(F)cc1C#N | 4.81%
COc1ccnc(N2CCN(Cc3nc(-c4ccoc4)no3)CC2)c1 | -10.9%
CC(C)COCC(NC(=O)Cc1ccn[nH]1)c1ccco1 (centres undefined) | -1.53%
CC1CN(C(=O)NCCn2ccnc2)CCO1 (centres undefined) | -49.5%
CC(C)c1nc(CN(C)C2CCN(CC(F)(F)F)C2)no1 (centres undefined) | -15.8%
Cc1ncccc1NC(=O)C1=NOC2(CCN(Cc3nccs3)C2)C1 (centres undefined) | 2.11%
COc1ccc(-c2cn[nH]c2)cc1CNC1CCCC1 | -45.3%
COc1cccc(N2CCN(C(=O)C(C)Oc3ccccc3)CC2=O)c1 (centres undefined) | -4.73%

SMILES | cytotoxicity at 10 µM
CC(C)CC(C)NCc1cccnc1N1CCN(c2ccccn2)CC1 (centres undefined) | 0.997%
CCc1nnc(CN(CC)C(=O)C2CC(=O)N(C3CC3)C2)o1 (centres undefined) | -0.143%
Cc1cc(C(=O)N2CCCC(c3ccc(C(=O)O)cc3)C2)c(C)o1 (centres undefined) | 11.8%
CCCn1nccc1S(=O)(=O)N1CCC2(CCCN(C(C)C)C2=O)C1 (centres undefined) | 5.96%
O=C(O)[C@@H]1CN(C2CCCCC2)C[C@H]1C1CC1 | -140%
CC(C)Nc1cc(N2CCN(Cc3ccccc3)C(CCO)C2)ncn1 (centres undefined) | 7.9%
CN1CCCN(C(=O)c2cnc(Cc3c(Cl)cccc3Cl)nc2O)CC1 | -0.862%
O=C1O[C@@H]2CN(Cc3ccsc3)C[C@@H]2N1Cc1ccccn1 | 9.77%
COCCS(=O)(=O)c1ncc(CN(C)C)n1Cc1ccccc1 | 3.19%
O=C1CCCCCN1CCc1nc(-c2cccnn2)no1 | -1.75%
Cc1csc(CN2CC[C@@](O)(C3CCOCC3)[C@H](C)C2)n1 | 4.48%
CCC(C)N(Cc1sccc1C)C(=O)c1cnc[nH]1 (centres undefined) | 5.55%
CCCN1CCN(c2ccc(-c3nc(C)no3)cn2)CC1 | 8.95%
CC1CCCN1Cc1ccccc1-c1nc(C(C)(C)C)cc(=O)[nH]1 (centres undefined) | 11.4%
CCn1cc(C2=CCN(CCCOc3ccccc3)CC2)cn1 | -9.98%
CCC(CO)N(Cc1ccco1)C(=O)c1cccnc1NC (centres undefined) | 1.64%
CC(C)n1ccnc1CN1CCOC(CCc2ccccc2)C1 (centres undefined) | -132%
CCNc1cc(N2CCN(C(=O)c3ccc(OC)cc3)CC2)nc(C)n1 | -3.45%
C=C(C)COc1cccc(C(=O)NCCCc2nnn[nH]2)c1 | -0.531%
Cc1nc2ncnn2c2ccn(-c3cccnc3O)c(=O)c12 | 15.9%
CCCc1nc(CNC(=O)Cc2csc(C)n2)cs1 | -10.6%
Cc1noc(C)c1CCC(=O)N1CCN(CCn2cncn2)CC1 | 5.03%
Cc1ncsc1CCC(=O)NCc1cc2n(n1)CCN(C(=O)N(C)C)C2 | 15.3%

SMILES | cytotoxicity at 10 µM
O=C(NCCNc1ncccn1)C1CCN(C(=O)NC2CC2)CC1 | -14.5%
Cc1cnn(C2CCCN(C(=O)CCCn3ccnc3C)C2)c1 (centres undefined) | -18.3%
CCc1ccc(C(=O)N2CCC(c3nncn3CC)CC2)s1 | -15.4%
Cc1nn(C)c(N2CCOCC2)c1CNC1CCC(O)CC1 (centres undefined) | -13.2%
Cc1cc(CN2CCN(CC(O)c3ccc(Cl)cc3)CC2)no1 (centres undefined) | -7.06%
N#Cc1ccc(OCC(O)CN2CCc3cncnc3C2)cc1 (centres undefined) | -8.61%
N#CCc1cccc(C(=O)N2CCN(CC(O)c3ccccc3)CC2)c1 (centres undefined) | -10.7%
Cc1nn(C)cc1C(=O)N1CCCC(n2cncn2)C1 (centres undefined) | -3.27%
Cc1cc(C)n(CC2CN(CCOc3ccccc3F)CCO2)n1 (centres undefined) | -6.73%
Cc1cnn(CC2CCCCN2C(=O)CC(F)(F)F)c1 (centres undefined) | -11.5%
CC(=O)Nc1nc(C(=O)NCc2ccnc(N3CCCC3)c2)cs1 | -1.94%
c1csc(-c2noc(CN3CCCCC3Cn3cccn3)n2)c1 (centres undefined) | -15.4%
CC(NC(=O)Nc1ccc(N2CCCC2)nc1)c1nncn1C (centres undefined) | -12.6%
Cc1n[nH]c(C)c1NC(=O)CN1CCCC1c1c(C)nn(C)c1C (centres undefined) | -19.2%
CC(C)c1csc(C2CCCN(C(=O)Cn3ccccc3=O)C2)n1 (centres undefined) | -14.4%
CS(=O)(=O)NCCCN1CCCC1c1ccccc1 (centres undefined) | -13.4%
Cc1cnn(CC2CCCN2C(=O)c2cc3ccccc3[nH]c2=O)c1 (centres undefined) | 2.38%
CCn1ncc2c1C(COCC1CC1)N(C(=O)c1ccncn1)CC2 (centres undefined) | -147%
CCn1cc2c(n1)CN(Cc1ccoc1)CC2COCC1CC1 (centres undefined) | -23.3%
CC(C)NC(=O)c1ccc2c(c1)C1(CCN(C)CC1)C(=O)N2 | -0.201%
CSc1ccccc1C(=O)N1C[C@@H]2CC[C@H]1CN(C(=O)C1CCC1)C2 | -6.75%
OC12CCC(CC1)N(Cc1ccc(F)cc1)C2CN1CCOCC1 (centres undefined) | 5.29%
